Laboratory results from the M2OR odorant receptor database.

Columns and labels:
Conditions in all cases: stereoisomer not certain
UniProt Q8VGX8 = target: T1, UniProt Q8VGX8
T1 sequence (whole entry): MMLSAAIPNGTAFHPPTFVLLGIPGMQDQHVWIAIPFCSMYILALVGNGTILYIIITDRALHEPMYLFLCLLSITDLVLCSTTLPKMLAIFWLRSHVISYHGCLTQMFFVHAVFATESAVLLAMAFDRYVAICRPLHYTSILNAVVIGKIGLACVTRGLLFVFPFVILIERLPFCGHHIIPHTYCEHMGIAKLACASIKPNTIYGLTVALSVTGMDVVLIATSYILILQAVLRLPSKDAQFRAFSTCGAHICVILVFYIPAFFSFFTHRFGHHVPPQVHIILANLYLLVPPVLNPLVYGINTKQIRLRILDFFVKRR
Outline: (§1)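 Assay methods differ from source to source, frequently being transient luciferase assays in mammalian cell lines. For each receptor–molecule pair, the label responsive (active) applies when the original authors judged the measured signal statistically different from baseline, and non-responsive (inactive) applies otherwise.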

UniProt Q8VGY6 = target: T2, UniProt Q8VGY6
T2 sequence (whole entry): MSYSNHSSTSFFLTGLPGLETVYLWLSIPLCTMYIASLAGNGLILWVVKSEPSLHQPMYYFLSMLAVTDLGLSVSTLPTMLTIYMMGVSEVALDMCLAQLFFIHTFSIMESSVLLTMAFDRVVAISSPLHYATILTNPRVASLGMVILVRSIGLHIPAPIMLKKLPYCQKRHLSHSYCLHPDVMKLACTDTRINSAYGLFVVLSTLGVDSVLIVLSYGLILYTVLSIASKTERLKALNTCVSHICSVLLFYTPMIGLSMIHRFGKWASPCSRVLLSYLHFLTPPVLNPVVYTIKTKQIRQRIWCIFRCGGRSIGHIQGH
Outline: as §1

UniProt Q8VGZ2 = target: T3, UniProt Q8VGZ2
T3 sequence (whole entry): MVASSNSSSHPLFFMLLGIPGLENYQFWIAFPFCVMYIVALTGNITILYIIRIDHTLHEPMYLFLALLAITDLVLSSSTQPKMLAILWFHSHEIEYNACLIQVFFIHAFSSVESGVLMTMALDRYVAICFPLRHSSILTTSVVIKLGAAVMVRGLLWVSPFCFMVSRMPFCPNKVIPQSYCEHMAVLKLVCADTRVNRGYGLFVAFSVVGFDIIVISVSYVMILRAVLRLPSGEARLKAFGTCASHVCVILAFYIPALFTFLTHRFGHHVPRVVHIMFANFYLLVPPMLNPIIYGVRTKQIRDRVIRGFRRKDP
Outline: as §1

UniProt Q8VGZ7 = target: T4, UniProt Q8VGZ7
T4 sequence (whole entry): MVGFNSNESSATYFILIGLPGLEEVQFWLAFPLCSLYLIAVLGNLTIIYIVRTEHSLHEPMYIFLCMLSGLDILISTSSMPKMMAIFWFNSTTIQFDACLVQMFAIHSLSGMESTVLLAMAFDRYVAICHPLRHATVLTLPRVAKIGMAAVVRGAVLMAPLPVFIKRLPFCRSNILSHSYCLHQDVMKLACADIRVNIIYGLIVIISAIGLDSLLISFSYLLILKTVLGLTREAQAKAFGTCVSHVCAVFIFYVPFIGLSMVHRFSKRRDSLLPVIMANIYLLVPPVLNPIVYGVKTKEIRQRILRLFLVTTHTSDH
Outline: as §1

UniProt Q8VH10 = target: T5, UniProt Q8VH10
T5 sequence (whole entry): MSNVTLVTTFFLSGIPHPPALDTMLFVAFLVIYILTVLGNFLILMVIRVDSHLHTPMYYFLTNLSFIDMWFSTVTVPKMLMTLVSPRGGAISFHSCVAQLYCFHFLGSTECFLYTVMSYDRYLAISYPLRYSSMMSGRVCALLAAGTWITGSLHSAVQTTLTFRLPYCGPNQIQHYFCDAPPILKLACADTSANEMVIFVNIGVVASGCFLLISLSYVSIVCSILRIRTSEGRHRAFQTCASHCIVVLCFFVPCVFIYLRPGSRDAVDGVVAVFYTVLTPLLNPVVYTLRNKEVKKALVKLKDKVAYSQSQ
Outline: as §1

UniProt Q8VH16 = target: T6, UniProt Q8VH16
T6 sequence (whole entry): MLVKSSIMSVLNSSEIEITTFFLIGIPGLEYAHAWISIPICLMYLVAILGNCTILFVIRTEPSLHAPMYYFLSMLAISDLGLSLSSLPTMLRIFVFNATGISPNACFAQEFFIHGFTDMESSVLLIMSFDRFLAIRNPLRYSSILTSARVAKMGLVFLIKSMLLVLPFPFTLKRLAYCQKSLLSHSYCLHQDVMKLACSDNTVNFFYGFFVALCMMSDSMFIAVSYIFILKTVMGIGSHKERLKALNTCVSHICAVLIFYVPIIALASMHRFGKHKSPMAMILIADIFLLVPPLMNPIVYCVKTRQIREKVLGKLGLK
Outline: as §1

UniProt Q8VH20 = target: T7, UniProt Q8VH20
T7 sequence (whole entry): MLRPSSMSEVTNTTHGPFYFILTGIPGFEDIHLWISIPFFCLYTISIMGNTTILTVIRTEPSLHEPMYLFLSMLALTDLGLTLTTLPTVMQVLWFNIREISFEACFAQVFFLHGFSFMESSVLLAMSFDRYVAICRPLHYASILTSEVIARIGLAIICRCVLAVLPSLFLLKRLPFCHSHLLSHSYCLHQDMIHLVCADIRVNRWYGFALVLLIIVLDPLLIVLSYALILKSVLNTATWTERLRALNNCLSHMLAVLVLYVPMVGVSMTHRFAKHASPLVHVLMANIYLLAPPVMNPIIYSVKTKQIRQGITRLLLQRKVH
Outline: as §1

UniProt Q8VH21 = target: T8, UniProt Q8VH21
T8 sequence (whole entry): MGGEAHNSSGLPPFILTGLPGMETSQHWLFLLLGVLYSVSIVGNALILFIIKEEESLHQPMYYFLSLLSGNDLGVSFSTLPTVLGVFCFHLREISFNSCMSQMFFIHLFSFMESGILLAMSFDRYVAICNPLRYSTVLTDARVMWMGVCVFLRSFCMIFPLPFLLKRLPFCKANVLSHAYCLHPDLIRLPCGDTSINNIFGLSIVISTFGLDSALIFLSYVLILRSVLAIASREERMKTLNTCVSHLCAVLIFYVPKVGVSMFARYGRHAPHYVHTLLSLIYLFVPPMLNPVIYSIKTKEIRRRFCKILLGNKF
Outline: as §1

UniProt Q8VH18 = target: T9, UniProt Q8VH18
T9 sequence (whole entry): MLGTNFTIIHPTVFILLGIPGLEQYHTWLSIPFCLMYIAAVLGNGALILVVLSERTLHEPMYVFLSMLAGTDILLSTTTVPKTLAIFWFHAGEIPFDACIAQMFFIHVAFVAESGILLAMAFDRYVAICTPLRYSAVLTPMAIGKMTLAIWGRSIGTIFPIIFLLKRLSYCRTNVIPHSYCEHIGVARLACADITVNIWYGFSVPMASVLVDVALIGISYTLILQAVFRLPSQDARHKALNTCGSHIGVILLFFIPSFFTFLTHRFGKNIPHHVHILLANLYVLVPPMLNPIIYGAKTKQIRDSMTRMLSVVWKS
Outline: as §1

SMILES	odorant receptor agonist call (UniProt Q8VGX8)	odorant receptor agonist call (UniProt Q8VGY6)	odorant receptor agonist call (UniProt Q8VGZ2)	odorant receptor agonist call (UniProt Q8VGZ7)	odorant receptor agonist call (UniProt Q8VH10)	odorant receptor agonist call (UniProt Q8VH16)	odorant receptor agonist call (UniProt Q8VH20)	odorant receptor agonist call (UniProt Q8VH21)	odorant receptor agonist call (UniProt Q8VH18)
CC(C)=CCCC(C)CCO (stereo unspecified)	inactive	inactive	inactive	inactive	inactive	inactive	inactive	inactive	–
CCCCCCO	inactive	inactive	inactive	inactive	inactive	inactive	inactive	inactive	inactive
CCCC(=O)C(C)=O	inactive	inactive	inactive	inactive	inactive	inactive	inactive	inactive	–
CCCCCCCO	inactive	inactive	inactive	inactive	inactive	inactive	inactive	inactive	inactive
CC(=O)OCC=C(C)C	inactive	inactive	inactive	inactive	inactive	inactive	inactive	inactive	–
CCCCCCCCS	inactive	inactive	inactive	inactive	inactive	inactive	inactive	inactive	–
CCCCCCCCCCO	inactive	inactive	inactive	inactive	inactive	inactive	inactive	inactive	–
CCCCCCCC(C)=O	inactive	inactive	inactive	inactive	inactive	inactive	inactive	inactive	–
O=C(c1ccccc1)c1ccccc1	inactive	inactive	inactive	inactive	inactive	inactive	inactive	inactive	–
CCCCCC1=C(C)CCC1=O	inactive	inactive	inactive	inactive	inactive	inactive	inactive	inactive	–
C=C(C)C1CCC(C)C(=O)C1 (stereo unspecified)	inactive	inactive	inactive	inactive	inactive	inactive	inactive	inactive	–
CCCCC(=O)CC	inactive	inactive	inactive	inactive	inactive	inactive	inactive	inactive	–
CC(=O)OCCc1ccccc1	–	–	inactive	inactive	–	inactive	inactive	inactive	–
CCCC(C)C(=O)OCC (stereo unspecified)	–	–	inactive	inactive	–	inactive	inactive	inactive	–
CC1CC=CCCCCCCCCCC(=O)C1 (stereo unspecified)	–	–	inactive	inactive	–	inactive	inactive	inactive	–
O=C(OCc1ccccc1)c1ccccc1O	–	–	inactive	inactive	–	inactive	inactive	inactive	–
CCCCCO	inactive	inactive	inactive	inactive	inactive	–	inactive	–	inactive
CCCCCOC(=O)CC	–	–	inactive	inactive	–	inactive	inactive	inactive	–
CC(=O)OCc1ccc2c(c1)OCO2	–	–	inactive	inactive	–	inactive	inactive	inactive	–
O=C(O)CCCBr	inactive	–	–	–	–	–	–	–	inactive
O=C(O)CCCCBr	inactive	–	–	–	–	–	–	–	inactive
C1CCOCC1	–	–	inactive	inactive	–	inactive	inactive	inactive	–
OCCc1ccccc1	–	–	inactive	inactive	–	inactive	inactive	inactive	–
CCCCCCC(C)O (stereo unspecified)	–	–	inactive	inactive	–	inactive	inactive	inactive	–
CCCCCC(C=O)=Cc1ccccc1	–	–	inactive	inactive	–	inactive	inactive	inactive	–
CCc1ccccc1O	–	–	inactive	inactive	–	inactive	inactive	inactive	–
CCCCCCCC(=O)[O-].[H+]	active	inactive	active	inactive	inactive	–	active	–	active
CC(CC=O)CCCC(C)(C)O (stereo unspecified)	–	–	inactive	inactive	–	inactive	inactive	inactive	–
